Assay results pooled from the literature.
Protocols differ between the studies behind these lines.
Target: MAP kinase-interacting serine/threonine-protein kinase 2 (MKNK2, Homo sapiens, UniProt Q9HBH9)

CC(C)(C)c1ccc(-c2nc(CBr)nn2-c2cccc(O)c2)cc1  remaining binding (cell-free assay, competition with immobilised ligand; 10 µM): 62%
O=C(c1ccc(Nc2ncc(Cl)c(-c3cc4ccccc4s3)n2)cc1)N1CCC(N2CCCC2)CC1  remaining binding (binding, competition with immobilised ligand; 1 µM): 6.9%
CN(CCCC(F)(F)F)c1nccc(-c2cnn3ncccc23)n1  remaining binding (binding; 1 µM): 35%
FC(F)(F)c1ccc2c(c1)nc(-c1cccnc1)n2C1CC1  remaining binding (cell-free assay, competition with immobilised ligand; 1 µM): 100%
C[C@@H](c1ccc(-n2cnc3c(N)ncnc32)cc1)N1CCc2nn(C)c(Cc3ccccc3)c2C1=O  remaining binding (binding, competition with immobilised ligand; 0.1 µM): 62%
CN(c1ccnc(CNc2nc(Nc3ccc4c(c3)CC(=O)N4)ncc2C(F)(F)F)n1)S(C)(=O)=O  remaining binding (cell-free assay, competition with immobilised ligand; 1 µM): 91%
O=C(NCC1CCOCC1)c1n[nH]cc1NC(=O)c1c(F)cccc1F  remaining binding (binding, competition with immobilised ligand; 1 µM): 100%
CN(c1nccc(-c2cnn3ncccc23)n1)C1CC1  remaining binding (binding; 1 µM): 77%
CNCc1ccccc1-c1csc([C@@H](C)Nc2nc(C)nc3cc(OC)c(OC)cc23)c1  remaining binding (cell-free assay, competition with immobilised ligand; 1 µM): 63%
CNC(=O)[C@@H]1CC[C@@H](n2c(-c3ccc4cnccc4c3)nc3ccc(C(=O)NCc4cccc(C(N)=O)c4)cc32)C1  remaining binding (binding, competition with immobilised ligand; 1 µM): 100%
CCC(=O)N[C@@H]1CC[C@H](C(=O)N(C)c2ccc(-c3nc4ccccc4o3)cc2)C1  remaining binding (cell-free assay, competition with immobilised ligand; 1 µM): 100%
CN(C)c1nccc(-c2cnc3ncccn23)n1  remaining binding (binding; 1 µM): 46%
COc1cnc(Nc2cccc(S(N)(=O)=O)c2)nc1N1CCN(c2ccccc2)C(=O)C1  remaining binding (binding, competition with immobilised ligand; 1 µM): 59%
CCN1CCN(Cc2ccc(C(=O)Nc3ccc(C)c(Oc4ccc5c(c4)CC(=O)N5)c3)cc2C(F)(F)F)CC1  remaining binding (binding, competition with immobilised ligand; 1 µM): 95%
O=C(c1ccc(Nc2ncc(Cl)c(-c3ccc(Cl)s3)n2)cc1)N1CCC(N2CCCC2)CC1  remaining binding (binding, competition with immobilised ligand; 1 µM): 4.2%
C=CC(=O)N1CCC(C(=O)NCC(=O)N2CCN(c3nc(-c4cnc(N)nc4C(F)F)nc(N4CCOCC4)n3)CC2)CC1  remaining binding (binding, competition with immobilised ligand; 1 µM): 100%
O=C(NCCCN1CCOCC1)c1ccc(Nc2nccc(-c3cc4ccccc4s3)n2)cc1  remaining binding (binding, competition with immobilised ligand; 1 µM): 28%
c1cncc(-c2cccc(Nc3nccc(NC4CCCCC4)n3)c2)c1  remaining binding (binding, competition with immobilised ligand; 10 µM): 33%
C[C@H]1CCN(c2nccc(-c3cnn4ncccc34)n2)C1  remaining binding (binding; 1 µM): 2.3%
O=C(O)c1cc(-c2ccc(C3CCNCC3)cc2)c2ccc(-c3ccc(C(F)(F)F)cc3)cc2c1  remaining binding (cell-free assay, competition with immobilised ligand; 1 µM): 100%
N[C@@H]1CCN(c2nccc(-c3cnn4ncccc34)n2)C1  remaining binding (binding; 1 µM): 14%
CCCOc1ccc([C@H]2[C@H](C(=O)O)[C@@H](c3ccc4c(c3)OCO4)CN2CC(=O)Nc2c(CC)cccc2CC)cc1  remaining binding (cell-free assay, competition with immobilised ligand; 1 µM): 74%
Cc1cnn2ncc(-c3ccnc(N(C)C)n3)c2c1  remaining binding (binding; 1 µM): 49%
C[C@@H]1CN(c2ccc3ncc(-c4ccc5[nH]nc(C6CC6)c5c4)n3n2)C[C@H](C)O1  remaining binding (binding, competition with immobilised ligand; 50 nM): 75%
CN(C(=O)c1ccccc1)c1cc(N(C)c2ccc3c(c2)CCc2ccc(C(=O)NCCN4CCOCC4)cc2C3=O)ccc1F  remaining binding (cell-free assay, competition with immobilised ligand; 1 µM): 100%
c1cnn2ncc(-c3ccnc(N4CCC45COC5)n3)c2c1  remaining binding (binding; 1 µM): 3.3%
